Results: ChEMBL document CHEMBL1123436, “Comparative toxicities and analgesic activities of three monomethylated analogues of acetaminophen” (J Med Chem, 1986)
Values joined by “and” are separate entries in the source; they are usually repeats but may differ in a detail not shown here. Equal values may be shown once.

Columns and labels:
[1] = test system: Mus musculus; assay: Urinary Metabolic (3-hydroxy-N-methylacetaminophen) profile in the mouse 24 hr after dose of 3 mmol/kg of the compound; format: ADME, organism-based, Urine; conditions: in vivo
[2] = test system: Mus musculus; assay: Time course of Distribution of Radioactivity in Mice Liver after 3 mmol/kg dose of the Compound after 3 h; format: ADME, organism-based; conditions: in vivo
Outline: (§1)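 Groups of 12 mice given [acetyl-14C]-labelled drug ip, 3 mmol/kg (0.45 mCi/mmol), housed individually with urine/feces separation. Four killed at each of 1, 3 and 24 h by exsanguination. Tissues (~100 mg) digested in Soluene 350; blood digested and peroxide-bleached; feces freeze-dried, rehydrated, digested and bleached. Scintillation counting; nmol equiv/mg tissue or per mL blood/urine, means ± SE (N = 4).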

[3] = test system: Mus musculus; assay: Time course of Distribution of Radioactivity in Mice kidney after 3 mmol/kg dose of the Compound after 1 h; format: ADME, organism-based; conditions: in vivo; outline: as §1
[4] = test system: Mus musculus; assay: Time course of Distribution of Radioactivity in Mice kidney after 3 mmol/kg dose of the Compound after 24 h; format: ADME, organism-based; conditions: in vivo; outline: as §1
[5] = test system: Mus musculus; assay: Time course of Distribution of Radioactivity in Mice kidney after 3 mmol/kg dose of the Compound after 3 h; format: ADME, organism-based; conditions: in vivo; outline: as §1
[6] = test system: Mus musculus; assay: Urinary Metabolic (3-methoxy-N-methylacetaminophen) profile in the mouse 24 hr after dose of 3 mmol/kg of the compound; format: ADME, organism-based, Urine; conditions: in vivo
[7] = test system: Mus musculus; assay: Urinary Metabolic (Acetaminophen) profile in the mouse 24 h after dose of 3 mmol/kg of the compound; format: ADME, organism-based, Urine; conditions: in vivo
[8] = test system: Mus musculus; assay: Urinary Metabolic (N-methylacetaminophen) profile in the mouse 24 hr after dose of 3 mmol/kg of the compound; format: ADME, organism-based, Urine; conditions: in vivo
[9] = test system: Mus musculus; assay: Time course of Distribution of Radioactivity in Mice brain after 3 mmol/kg dose of the Compound after 1 h; format: ADME, organism-based; conditions: in vivo; outline: as §1
[10] = test system: Mus musculus; assay: Time course of Distribution of Radioactivity in Mice brain after 3 mmol/kg dose of the Compound after 24 h; format: ADME, organism-based; conditions: in vivo; outline: as §1
[11] = test system: Mus musculus; assay: Time course of Distribution of Radioactivity in Mice brain after 3 mmol/kg dose of the Compound after 3 h; format: ADME, organism-based; conditions: in vivo; outline: as §1
[12] = test system: Mus musculus; assay: Time course of Distribution of Radioactivity in Mice feces after 3 mmol/kg dose of the Compound after 1 hr; format: ADME, organism-based; conditions: in vivo; outline: as §1
[13] = test system: Mus musculus; assay: Time course of Distribution of Radioactivity in Mice feces after 3 mmol/kg dose of the Compound after 24 h; format: ADME, organism-based; conditions: in vivo; outline: as §1
[14] = test system: Mus musculus; assay: Time course of Distribution of Radioactivity in Mice feces after 3 mmol/kg dose of the Compound after 3 h; format: ADME, organism-based; conditions: in vivo; outline: as §1
[15] = test system: Mus musculus; assay: Time course of Distribution of Radioactivity in Mice intestine after 3 mmol/kg dose of the Compound after 24 h; format: ADME, organism-based; conditions: in vivo; outline: as §1
[16] = test system: Mus musculus; assay: Time course of Distribution of Radioactivity in Mice intestine after 3 mmol/kg dose of the Compound after 3 h; format: ADME, organism-based; conditions: in vivo; outline: as §1
[17] = test system: Mus musculus; assay: Time course of Distribution of Radioactivity in Mice intestine after 3 mmol/kg dose of the Compound after 1 h; format: ADME, organism-based; conditions: in vivo; outline: as §1
[18] = test system: Mus musculus; assay: Time course of Distribution of Radioactivity in Mice lungs/heart after 3 mmol/kg dose of the Compound after 1 h; format: ADME, organism-based, Lung; conditions: in vivo; outline: as §1
[19] = test system: Mus musculus; assay: Time course of Distribution of Radioactivity in Mice lungs/heart after 3 mmol/kg dose of the Compound after 24 h; format: ADME, organism-based, Lung; conditions: in vivo; outline: as §1
[20] = test system: Mus musculus; assay: Time course of Distribution of Radioactivity in Mice lungs/heart after 3 mmol/kg dose of the Compound after 3 h; format: ADME, organism-based, Lung; conditions: in vivo; outline: as §1
[21] = test system: Mus musculus; assay: Time course of Distribution of Radioactivity in Mice spleen after 3 mmol/kg dose of the Compound after 1 h; format: ADME, organism-based; conditions: in vivo; outline: as §1
[22] = test system: Mus musculus; assay: Time course of Distribution of Radioactivity in Mice spleen after 3 mmol/kg dose of the Compound after 24 h; format: ADME, organism-based; conditions: in vivo; outline: as §1
[23] = test system: Mus musculus; assay: Time course of Distribution of Radioactivity in Mice spleen after 3 mmol/kg dose of the Compound after 3 h; format: ADME, organism-based; conditions: in vivo; outline: as §1
[24] = test system: Mus musculus; assay: Time course of Distribution of Radioactivity in Mice stomach after 3 mmol/kg dose of the Compound after 1 h; format: ADME, organism-based; conditions: in vivo; outline: as §1
[25] = test system: Mus musculus; assay: Time course of Distribution of Radioactivity in Mice stomach after 3 mmol/kg dose of the Compound after 24 h; format: ADME, organism-based; conditions: in vivo; outline: as §1
[26] = test system: Mus musculus; assay: Time course of Distribution of Radioactivity in Mice Liver after 3 mmol/kg dose of the Compound after 1 h; format: ADME, organism-based; conditions: in vivo; outline: as §1
[27] = test system: Mus musculus; assay: Time course of Distribution of Radioactivity in Mice Urine after 3 mmol/kg dose of the Compound after 1 h; format: ADME, organism-based; conditions: in vivo; outline: as §1
[28] = test system: Mus musculus; assay: Time course of Distribution of Radioactivity in Mice Urine after 3 mmol/kg dose of the Compound after 24 h; format: ADME, organism-based; conditions: in vivo; outline: as §1
[29] = test system: Mus musculus; assay: Time course of Distribution of Radioactivity in Mice Urine after 3 mmol/kg dose of the Compound after 3 h; format: ADME, organism-based; conditions: in vivo; outline: as §1
[30] = test system: Mus musculus; assay: Time course of Distribution of Radioactivity in Mice blood after 3 mmol/kg dose of the Compound after 1 h; format: ADME, organism-based; conditions: in vivo; outline: as §1
[31] = test system: Mus musculus; assay: Time course of Distribution of Radioactivity in Mice blood after 3 mmol/kg dose of the Compound after 24 h; format: ADME, organism-based; conditions: in vivo; outline: as §1
[32] = species on record: Mus musculus; assay: Analgesic activity determined in mice using the Bradykinin-induced Writhing test; format: organism-based
Outline: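 Male CD1 mice (15–20 g), test drug given orally 15 min before bradykinin ip (4 μg in 0.2 mL sterile water), then a second bradykinin injection (0.2 μg/0.1 mL) 15 min later. Writhing was scored over the next 10 min, with control groups of 10 mice. ED50 was derived by log-probit analysis from at least five doses, with 95% limits.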

[33] = test system: Mus musculus; assay: (§2) Hepatotoxicity in Swiss-Webster Mice Caused by compound at 500 mg/kg (i.p.) dose; format: functional; conditions: route intraperitoneal
Outline: (§3)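 Male Swiss-Webster mice (20 g), groups of 10, were given a single ip dose of drug in saline with no pretreatment. Survivors were decapitated at 24 h and counted. Plasma ALT was measured, and liver sections (formalin-fixed, paraffin, H&E) were scored for necrosis severity in survivors. Values are means ± SE.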

[34] = test system: Mus musculus; assay: as §2; format: functional, organism-based; parameters: dose 500 mg/kg
Outline: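 Male Swiss-Webster mice (20 g), groups of 10, dosed ip in saline; some groups pretreated with phenobarbital (80 mg/kg ip at 72, 60, 48, 24 h), cobaltous chloride (30 mg/kg ip at 48, 36, 24, 12 h) or neat piperonyl butoxide (1360 mg/kg ip, 30 min before). Survivors killed at 24 h; plasma ALT measured, liver H&E sections scored for necrosis; means ± SE.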

[35] = test system: Mus musculus; assay: Hepatotoxicity in Swiss-Webster Mice Caused by compound at 500 mg/kg (i.p.) dose; 9/10; format: functional; conditions: route intraperitoneal; outline: as §3
[36] = test system: Mus musculus; assay: Time course of Distribution of Radioactivity in Mice blood after 3 mmol/kg dose of the Compound after 3 h; format: ADME, organism-based; conditions: in vivo; outline: as §1
[37] = test system: Mus musculus; assay: Time course of Distribution of Radioactivity in Mice stomach after 3 mmol/kg dose of the Compound after 3 h; format: ADME, organism-based; conditions: in vivo; outline: as §1
[38] = test system: Mus musculus; assay: Time course of Distribution of Radioactivity in Mice Liver after 3 mmol/kg dose of the Compound after 24 h; format: ADME, organism-based; conditions: in vivo; outline: as §1
[39] = test system: Mus musculus; assay: Hepatotoxicity in Swiss-Webster Mice Caused by compound at 1000 mg/kg (i.p.) dose; 5/10; conditions: route intraperitoneal

CC(=O)N(C)c1ccc(O)cc1
Administered dose [1]: 0.6%
Radioactivity [2]: 0.6 nM equiv (mg of tissue)-1
Radioactivity [3]: 3.73 nM equiv (mg of tissue)-1
Radioactivity [4]: 0.05 nM equiv (mg of tissue)-1
Radioactivity [5]: 0.49 nM equiv (mg of tissue)-1
Administered dose [6]: 13.7%
Administered dose [7]: 1.9%
Administered dose [8]: 78.9%
Radioactivity [9]: 1.03 nM equiv (mg of tissue)-1
Radioactivity [10]: 0.01 nM equiv (mg of tissue)-1
Radioactivity [11]: 0.05 nM equiv (mg of tissue)-1
Radioactivity [12]: 0.03 nM equiv mg-1
Radioactivity [13]: 74.5 nM equiv mg-1
Radioactivity [14]: 3.17 nM equiv mg-1
Radioactivity [15]: 0.61 nM equiv (mg of tissue)-1
Radioactivity [16]: 1.52 nM equiv (mg of tissue)-1
Radioactivity [17]: 2.17 nM equiv (mg of tissue)-1
Radioactivity [18]: 1.78 nM equiv (mg of tissue)-1
Radioactivity [19]: 0.03 nM equiv (mg of tissue)-1
Radioactivity [20]: 0.13 nM equiv (mg of tissue)-1
Radioactivity [21]: 1.58 nM equiv (mg of tissue)-1
Radioactivity [22]: 0.03 nM equiv (mg of tissue)-1
Radioactivity [23]: 0.13 nM equiv (mg of tissue)-1
Radioactivity [24]: 0.21 nM equiv (mg of tissue)-1
Radioactivity [25]: 0.08 nM equiv (mg of tissue)-1
Radioactivity [26]: 3.16 nM equiv (mg of tissue)-1
Radioactivity [27]: 7.67 nM equiv (ml of urine)-1
Radioactivity [28]: 6978 nM equiv (ml of urine)-1
Radioactivity [29]: 3200 nM equiv (ml of urine)-1
Radioactivity [30]: 1855 nM equiv (ml of blood)-1
Radioactivity [31]: 14.6 nM equiv (ml of blood)-1
ED50 [32]: > 200 mg/kg
Hepatic necrosis in survivors [33]: 0
Plasma ALT at 24 h [34]: 27 mU ml-1 and 32 mU ml-1
Survivors at 24 h [35]: 9
Radioactivity [36]: 501 nM equiv (ml of blood)-1
Radioactivity [37]: 0.87 nM equiv (mg of tissue)-1
Radioactivity [38]: 0.05 nM equiv (mg of tissue)-1
Survivors at 24 h [39]: 5
